Compound activity as filed in PubChem BioAssay.
DTT redox prof: compounds producing H2O2 with reducing agent – biochemical, NIH compound library profiling, artefact control for MLSCN library redox annotation, primary screen; DTT-dependent redox cycling H2O2, phenol red/HRP absorbance; 100% = 100 µM peroxide control, 0% = buffer; activation, % at 10 µM; 200,000 compounds, 0.03% hits; AID 878, 2007;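 active = activation of at least 50% relative to the plate's high and low controls in the primary single-dose screen; inactive = activation below 50%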;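 also: compound incubated with DTT at 0.8 mM final as the reducing agent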
ROMK primary: ROMK potassium channel modulators, primary screen, cell-based, thallium flux, MLSMR library. ATP-sensitive inward rectifier potassium channel 1 (Homo sapiens), P48048. 130,000 compounds, 2% hits. Tet-inducible ROMK, thallium flux fluorescence; actives lie on both sides. B-score at 10 µM;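 active = signal ratio slope over the read window, or its plate-corrected B-score, at least 3 SD from the plate mean, either direction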;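 also: B-score of the F/F0 ratio slope over 7 to 12 s after thallium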
Target sequence (P48048 whole entry, looked up): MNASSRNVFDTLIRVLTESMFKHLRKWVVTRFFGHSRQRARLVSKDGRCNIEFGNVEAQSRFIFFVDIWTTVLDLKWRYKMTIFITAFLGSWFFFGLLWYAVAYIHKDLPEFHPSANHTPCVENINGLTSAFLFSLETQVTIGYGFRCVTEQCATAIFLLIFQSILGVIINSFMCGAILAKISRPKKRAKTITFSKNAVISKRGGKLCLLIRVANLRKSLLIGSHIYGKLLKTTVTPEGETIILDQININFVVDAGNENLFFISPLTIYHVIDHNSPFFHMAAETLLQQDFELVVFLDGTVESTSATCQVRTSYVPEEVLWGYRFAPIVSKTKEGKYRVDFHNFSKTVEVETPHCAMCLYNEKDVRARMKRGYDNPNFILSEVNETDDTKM
KCC2 mod: KCC2 cotransporter modulators, thallium flux, primary screen, cell-based, HEK293 KCC2, FluoZin-2 fluorescence, MLSMR; Solute carrier family 12 member 5 (Homo sapiens), Q9H2X9; KCC2 cells, thallium flux FluoZin-2 fluorescence; B-score of Tl+ flux slope (higher = more flux/activation; lower = inhibition) at 10 µM; 190,000 compounds, 2.2% hits; AID 1456, 2008;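 active = thallium flux slope and its plate-corrected score both differing from the plate sample mean at a set confidence after two filtering rounds, in either direction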;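 also: slope of fluorescence scaled to starting intensity during 10 to 20 s after thallium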
MT stabilize HCS: microtubule stabilizers in HeLa cells, primary screen, imaging, high-content imaging; HeLa tubulin immunostaining HCS, 24 h; share of cells brighter than vehicle mean+2SD; % tubulin-high responders, % at 10 µM; 200,000 compounds, 0.83% hits;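 active = plate Z-score above 3 for both tubulin-high and condensed-nucleus cell shares, with cell loss under 80%, at 10 µM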;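 also: anti alpha tubulin signal scored within the nucleus-defined area of each cell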
bCat nuc transl: modulators of beta-catenin nuclear translocation, primary screen, imaging, HeLa cells, immunofluorescence, high-content; nuclear translocation activity, % at 5 µM; 190,000 compounds, 0.3% hits; AID 1665, 2009;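 active = nuclear translocation activity above 50% at 5 µM, with a well cell count of 50 or more; inconclusive = wells under 50 cells across six images, flagged as toxic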;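 also: per-cell ratio of nuclear to cytoplasmic median beta-catenin stain intensity; plate controls were DMSO negative control for no effect and GSK-3 inhibitor IX positive control for full effect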
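System: HeLa cells, endogenous beta-catenin; compound dosing: 5 µM primary single dose, 0.1% DMSO, 0.02–20 µM confirmation series; incubation: 24 h compound exposure at 37°C, 5% CO2; signal: beta-catenin immunofluorescence imaging with DAPI; evaluation: % activation, nuclear-to-cytoplasmic median beta-catenin signal ratio per cell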
KCC2 sec1: KCC2 modulators in sodium-free buffer, confirmation, cell-based, HEK293 KCC2, thallium flux, secondary assay; normalised thallium flux (F/F0 slope) at 10 µM; shares compounds with KCC2 mod; 3,700 compounds, 15% hits; FluoZin2 fluorescence; stronger effect = higher value; AID 1713, 2009;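 active = thallium flux slope above the same plate's solvent-only control mean plus 3 SD; inconclusive = the two replicate wells disagree; inactive = no significant difference from solvent-only control wells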
KCC2 bumet counter: thallium flux persisting under bumetanide in KCC2 cells, confirmation, counter-screen for KCC2 modulator project, cell-based, HEK293 KCC2, FluoZin2, secondary assay 3 | shares compounds with KCC2 mod | normalized thallium flux at 10 µM | 3,700 compounds, 49% hits | HEK293-KCC2 + bumetanide/ouabain; stronger effect = higher value;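 active = thallium entry rate above the same plate's blocked-transporter control wells by more than 3 SD; inconclusive = the two repeat wells disagree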;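 also: raw slope of fluorescence over initial fluorescence between 10 and 20 s after thallium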
KCC2 sec2: KCC2 modulators without ouabain present, confirmation, cell-based, HEK293 KCC2, thallium flux, FluoZin2, secondary assay 2; shares compounds with KCC2 mod; thallium flux FluoZin2 fluorescence; actives lie on both sides; F/F0 rise rate, 10–20 s post-thallium; normalized thallium flux at 10 µM; 3,700 compounds, 23% hits;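 active = thallium flux slope more than 3 SD above or below the plate's solvent-only control mean, mostly below; inconclusive = the two repeat wells disagreed; inactive = no significant shift from solvent-only controls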;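 also: raw slope with 0.1% DMSO as baseline and bumetanide as block control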
HEK counter1: thallium flux modulation in parental HEK cells, confirmation, counter-screen for KCC2 modulator project, cell-based, counterscreen 1. HEK293 parental cells, thallium flux FluoZin2, ouabain; baseline-ratio fluorescence slope, 10–20 s after thallium. thallium flux rate (normalised fluorescence) at 10 µM. shares compounds with KCC2 mod. 3,700 compounds, 46% hits;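 active = thallium flux rate significantly above the same plate's solvent-only control wells, beyond their mean plus 3 SD; inconclusive = the two replicate wells gave conflicting results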
KCC2 retest ouab: KCC2 inhibitors and activators, ouabain retest, confirmation, HEK-KCC2 cells; AID 1717, 2009; HEK293-KCC2, thallium flux FluoZin2 fluorescence; bidirectional: low = inhibitor, high = activator; 3,700 compounds, 48% hits; raw Tl+ flux slope (below DMSO = inhibition, above = activation) at 10 µM; shares compounds with KCC2 mod;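 active = thallium flux slope beyond 3 SD from same-plate DMSO control mean in most replicates, usually higher, sometimes lower; inconclusive = repeat tests gave conflicting results; inactive = no significant difference from controls in most replicates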;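 also: slope of initial-normalized fluorescence between seconds 10 and 20 after thallium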
HEK counter2: native HEK Tl+ uptake effects, second counter-screen – HEK cells, counterscreen 2, counter-screen for KCC2 modulator project, confirmation; shares compounds with KCC2 mod; HEK293 parental, thallium flux FluoZin-2 fluorescence slope; thallium flux slope at 10 µM; 3,700 compounds, 33% hits;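 active = thallium flux slope above the same plate's solvent-control mean plus 3 SD in both duplicate wells; inconclusive = duplicate wells that disagreed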;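 also: run without ouabain in cells lacking the KCC2 cotransporter; slope of fluorescence scaled to its starting value between 10 and 20 s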
An asterisk follows results filed as active; u = inconclusive; x = not tested or not shown. An excerpt weighted towards active compounds, which were near 3.7% of everything screened.

SMILES	DTT redox prof	ROMK primary	KCC2 mod	MT stabilize HCS	bCat nuc transl	KCC2 sec1	KCC2 bumet counter	KCC2 sec2	HEK counter1	KCC2 retest ouab	HEK counter2
COCNc1nc(OCC#N)nc(N(C)C)n1	1	0.38	7.6*	2	0	0.0069	0.0052	0.03	0.0084	0.019	0.012
CCCc1cc(=O)oc2cc(OCC(=O)N3CCc4ccccc43)ccc12	-3	x	1.4	2	1	x	x	x	x	x	x
Cc1nn(-c2ccc(F)cc2)c(C)c1NS(=O)(=O)c1ccc(Cl)cc1	3	x	-4.6*	3	x	0.0057	0.0049	0.022*	0.0068	u	0.01
CC(C)NC(=O)c1nn2c(C(F)(F)F)cc(-c3ccco3)nc2c1Cl	0	-0.55	-0.27	3	1	x	x	x	x	x	x
COc1ccccc1OCc1ccc(C(=O)N2N=C(C(F)F)CC2(O)C(F)F)o1 (configuration not stated)	-2	-0.59	-3.3*	2	0	0.0071	0.0057	0.025*	0.0067	0.013*	u
CNCc1c(OCc2ccc(F)cc2)ccc2ccccc12	0	-0.74	0.33	4	0	x	x	x	x	x	x
COC(=O)Cc1cc(OC)c(OC)cc1S(=O)(=O)N(C)C	-1	-0.91	0.39	3	-1	x	x	x	x	x	x
Cc1ccc(C(=S)N2CCN(Cc3ccccc3)CC2)cc1	0	-0.062	-3.3*	5	-4	u	0.0064	0.031	0.0076	0.015*	0.011
O=C(O)CSc1ncnc2sc3c(c12)CCCC3	-1	-0.11	12*	2	-2	0.006	0.0065*	u	0.0099*	0.018	0.0093
Cc1ccc(S(=O)(=O)N(C)c2nc3ccccc3[nH]c2=S)cc1	x	x	89*	x	-1	0.039*	0.087*	u	0.065*	0.065*	0.019*
Cc1nc(C(=O)NNC(=O)c2cccc(Cl)c2)c(C(F)(F)F)o1	x	x	11*	x	0	0.013*	0.019*	0.033	u	0.023	0.011*
CN1/C(=C\C(=S)NC(=O)c2cccc(Br)c2)C(C)(C)c2ccccc21	0	x	4.6*	6	-3	0.01	0.014*	0.035	u	u	0.012
CC(C)(C)Nc1nc(Cl)nc(NC(C)(C)C)n1	-1	x	0.66	2	3	x	x	x	x	x	x
O=C(N/N=C(\c1ccccc1)c1ccccn1)c1cccc([N+](=O)[O-])c1	-1	x	12*	3	0	u	0.028*	0.036	0.02*	0.031*	0.021*
Cc1ccc(C(=O)NN(CCC(=O)NC(C)(C)C)C2=NS(=O)(=O)c3ccccc32)cc1	0	-0.049	-0.22	3	-2	x	x	x	x	x	x
CC(C)(CC(=O)O)CC(=O)Nc1ccc(Oc2ccc(C(C)(C)C)cc2)nc1	x	x	4.8*	x	-5	0.0056	0.0044	0.03	0.0072	0.019	0.0098
O=C(O)c1cn(-c2ccc(F)cc2)c(=O)c2ccccc12	-2	0.68	-1.2	3	0	x	x	x	x	x	x
CCN(C(=S)NC(=O)CCc1ccccc1)c1ccccc1	-1	0.99	4.7*	4	x	u	0.051*	0.034	0.017*	0.042*	0.013*
CCOc1cccc(C(=O)NC(=S)Nc2ccc3c(c2)OCCO3)c1	-1	0.063	7.4*	2	-1	0.018	0.012*	0.032	0.012*	0.019	0.014*
Cc1nn(-c2ccccn2)c2c1C(c1c(F)cccc1Cl)C1=C(N2)c2ccccc2C1=O (configuration not stated)	0	-0.76	-1.7	5	-2	x	x	x	x	x	x
C/C(=N\Nc1cc(C)nc(-c2ccccc2O)n1)c1ccccc1	0	0.19	-0.28	4	0	x	x	x	x	x	x
CC(=O)N1CCC(N(CCN2CCOCC2)C(=S)Nc2ccc(C)c(C)c2)CC1	-2	-0.47	0.89	2	-1	x	x	x	x	x	x
Cc1[nH][nH]c(=O)c1C(c1ccc(-c2ccc(F)cc2)o1)c1c(C)[nH][nH]c1=O	-1	-1.8	-5.2*	2	0	0.017	0.0046	0.025*	0.0074	0.013	0.011
Cc1ccc(-n2c(CNc3ccc(C)c(Cl)c3)n[nH]c2=S)cc1	0	0.31	3.5*	3	0	0.0094	0.084*	0.032	0.011*	0.028	u
O=C(Nc1ccccc1)/C(=C\c1ccncc1)NC(=O)c1ccccc1	-7	0.87	5.4*	2	0	0.015	0.0051	0.027	u	0.017	0.011
Cn1nnc(NCc2cc(Br)ccc2OCc2cccs2)n1	2	x	x	4	x	0.0071	0.0052	0.026*	0.0076	u	0.01
CCn1nnnc1SCC(=O)NCc1ccco1	1	0.84	0.47	1	-6	x	x	x	x	x	x
Cc1nnc(SCc2nnc(-c3ccccc3Br)o2)s1	0	-2.1	-0.19	2	0	x	x	x	x	x	x
Cc1ccsc1/C=N/NC(=O)c1ccc([N+](=O)[O-])cc1	-2	2.5	3.6*	5	0	0.015	0.016*	0.029	0.011*	0.019	0.013*
O=c1oc2ccccc2c(Nc2ccc(Cl)cc2)c1[N+](=O)[O-]	x	0.59	-2.3	x	4	x	x	x	x	x	x
